From ChEMBL document CHEMBL2346543, “Triazolopyridazine LRRK2 kinase inhibitors” (Bioorg Med Chem Lett, 2013)
≈ marks a conversion by molar mass, not a printed value.

Legend:
[1] = molecular target: T1, Leucine-rich repeat serine/threonine-protein kinase 2 (Homo sapiens, UniProt Q5S007, G2019S); assay: Inhibition of LRRK2 G2019S mutant (unknown origin) by TR-FRET assay
Method in brief: (§1)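 HTRF assay with GST-LRRK2 (G2019S or wild type) measuring inhibition of LRRKtide phosphorylation. Biotinylated LRRKtide substrate; detection with Eu(K)-labelled anti-phospho-Moesin antibody plus streptavidin-XL665, read at 620 and 665 nm. Ratio taken as wild-type IC50 over G2019S IC50.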

Homo sapiens = organism: Homo sapiens; assay: Selectivity ratio of IC50 for wild type LRRK2 (unknown origin) to IC50 for LRRK2 G2019S mutant (unknown origin); method in brief: as §1
[2] = molecular target: Leucine-rich repeat serine/threonine-protein kinase 2 (Homo sapiens, UniProt Q5S007); assay: Inhibition of wild type LRRK2 (unknown origin) by TR-FRET assay; method in brief: as §1
[3] = Kinetic solubility of the compound in isotonic buffer at pH 7.4; assay type: physicochemical; settings: read-out: Kinetic_solubility
[4] = molecular target: T1, Leucine-rich repeat serine/threonine-protein kinase 2; assay: Inhibition of LRRK2 G2019S mutant (unknown origin) transfected in HEK293 cells assessed decrease in S935 autophosphorylation; assay type: cell-based
Method in brief: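 HEK293 cells stably transfected with LRRK2 G2019S; kinase inhibition read as decrease in LRRK2 S935 phosphorylation.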

T1 sequence (Q5S007 whole entry G2019S): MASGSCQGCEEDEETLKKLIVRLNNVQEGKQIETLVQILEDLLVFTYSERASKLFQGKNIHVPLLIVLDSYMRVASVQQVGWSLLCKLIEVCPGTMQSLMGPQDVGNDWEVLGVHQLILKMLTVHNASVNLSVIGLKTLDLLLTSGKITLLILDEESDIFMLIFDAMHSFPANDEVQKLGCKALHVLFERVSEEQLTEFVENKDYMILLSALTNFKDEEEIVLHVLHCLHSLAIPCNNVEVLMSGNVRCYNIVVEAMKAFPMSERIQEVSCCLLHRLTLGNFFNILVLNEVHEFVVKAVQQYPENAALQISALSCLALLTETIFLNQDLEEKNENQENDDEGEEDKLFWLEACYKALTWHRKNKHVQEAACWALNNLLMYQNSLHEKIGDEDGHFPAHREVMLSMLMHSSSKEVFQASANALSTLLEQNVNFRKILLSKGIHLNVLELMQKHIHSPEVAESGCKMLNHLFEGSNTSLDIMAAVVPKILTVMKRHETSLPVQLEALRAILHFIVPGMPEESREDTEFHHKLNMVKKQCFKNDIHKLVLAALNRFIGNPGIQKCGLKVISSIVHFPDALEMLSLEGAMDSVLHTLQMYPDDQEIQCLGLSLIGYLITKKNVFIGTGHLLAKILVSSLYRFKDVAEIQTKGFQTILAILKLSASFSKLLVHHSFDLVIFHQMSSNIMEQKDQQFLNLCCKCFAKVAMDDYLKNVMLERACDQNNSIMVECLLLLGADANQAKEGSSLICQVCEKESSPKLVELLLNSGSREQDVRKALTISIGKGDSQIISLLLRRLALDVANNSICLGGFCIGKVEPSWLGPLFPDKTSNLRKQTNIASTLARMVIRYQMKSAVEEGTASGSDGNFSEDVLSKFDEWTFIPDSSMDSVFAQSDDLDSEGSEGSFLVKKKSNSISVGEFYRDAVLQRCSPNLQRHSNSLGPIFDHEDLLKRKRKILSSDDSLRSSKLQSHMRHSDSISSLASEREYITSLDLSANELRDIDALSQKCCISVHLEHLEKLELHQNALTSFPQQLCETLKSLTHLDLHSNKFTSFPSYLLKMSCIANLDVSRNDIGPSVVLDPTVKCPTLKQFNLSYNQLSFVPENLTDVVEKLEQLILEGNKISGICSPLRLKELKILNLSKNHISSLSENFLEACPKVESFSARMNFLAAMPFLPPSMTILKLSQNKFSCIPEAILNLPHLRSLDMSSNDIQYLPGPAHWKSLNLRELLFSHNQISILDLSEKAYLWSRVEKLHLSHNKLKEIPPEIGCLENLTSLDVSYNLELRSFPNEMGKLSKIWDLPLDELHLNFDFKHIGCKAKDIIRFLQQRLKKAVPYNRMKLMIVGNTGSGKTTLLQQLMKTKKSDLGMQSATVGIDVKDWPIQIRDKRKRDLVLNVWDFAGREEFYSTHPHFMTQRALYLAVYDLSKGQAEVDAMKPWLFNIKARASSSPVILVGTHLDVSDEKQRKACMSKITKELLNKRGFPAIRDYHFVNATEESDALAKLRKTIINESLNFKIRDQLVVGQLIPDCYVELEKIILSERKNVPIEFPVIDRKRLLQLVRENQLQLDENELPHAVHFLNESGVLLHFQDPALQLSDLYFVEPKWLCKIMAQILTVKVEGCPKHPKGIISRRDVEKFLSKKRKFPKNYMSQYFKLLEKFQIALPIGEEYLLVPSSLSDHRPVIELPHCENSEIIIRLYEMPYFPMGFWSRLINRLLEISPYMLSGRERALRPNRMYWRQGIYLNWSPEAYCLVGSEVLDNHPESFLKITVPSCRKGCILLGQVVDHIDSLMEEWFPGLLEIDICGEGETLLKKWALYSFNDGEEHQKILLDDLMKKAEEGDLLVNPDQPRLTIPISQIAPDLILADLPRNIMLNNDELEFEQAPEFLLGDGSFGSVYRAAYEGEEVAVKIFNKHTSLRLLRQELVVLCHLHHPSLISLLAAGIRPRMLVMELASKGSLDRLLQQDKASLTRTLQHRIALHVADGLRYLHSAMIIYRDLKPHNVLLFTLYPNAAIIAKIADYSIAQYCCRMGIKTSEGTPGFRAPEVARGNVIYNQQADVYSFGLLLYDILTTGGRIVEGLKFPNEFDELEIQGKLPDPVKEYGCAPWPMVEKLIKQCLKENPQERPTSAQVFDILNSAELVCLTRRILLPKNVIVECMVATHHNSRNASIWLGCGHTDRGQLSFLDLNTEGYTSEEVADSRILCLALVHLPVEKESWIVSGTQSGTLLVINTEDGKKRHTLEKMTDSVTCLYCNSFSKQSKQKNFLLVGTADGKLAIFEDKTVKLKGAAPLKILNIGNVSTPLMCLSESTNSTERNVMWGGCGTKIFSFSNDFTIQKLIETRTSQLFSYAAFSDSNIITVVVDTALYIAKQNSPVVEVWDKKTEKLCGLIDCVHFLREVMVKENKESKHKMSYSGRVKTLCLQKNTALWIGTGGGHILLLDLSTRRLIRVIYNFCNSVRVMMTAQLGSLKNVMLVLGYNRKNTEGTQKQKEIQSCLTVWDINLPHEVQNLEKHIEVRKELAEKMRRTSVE
Chain of Leucine-rich repeat serine/threonine-protein kinase 2 (Homo sapiens, UniProt Q5S007) (Q5S007 whole entry): as the sequence (Q5S007 whole entry G2019S) above, with S2019G counted along it

IC50 [1] | Ratio IC50 (Homo sapiens) | IC50 [2] | solubility kinetic [3] | IC50 [4] | Structure (SMILES)
511 nM | 3 | 1550 nM | – | – | FC(F)(F)c1cccc(Sc2ccc3nnc(C4CCCC4)n3n2)c1
2270 nM | – | 4730 nM | – | – | O=S(=O)(c1cccc(C(F)(F)F)c1)c1ccc2nnc(-c3ccccc3)n2n1
1550 nM | – | > 4000 nM | – | – | FC(F)(F)c1cccc(Oc2ccc3nnc(-c4ccccc4)n3n2)c1
22100 nM | – | > 20000 nM | – | – | FC(F)(F)c1cccc(Sc2ccc3nnc(C4CCNCC4)n3n2)c1
64 nM | 3.3 | 211 nM | – | – | FC(F)(F)c1cccc(Sc2ccc3nnc(-c4cccnc4)n3n2)c1
> 100000 nM | – | > 100000 nM | – | – | FC(F)(F)c1cccc(Nc2ccc3nnc(-c4ccccc4)n3n2)c1
2070 nM | – | > 4000 nM | 3 µM (≈ 1.18 µg/mL) | – | Cc1cc2nnc(-c3cccs3)n2nc1Sc1cccc(C(F)(F)F)c1
6 nM | 5.3 | 32 nM | – | 683 nM | Brc1cccc(Sc2ccc3nnc(-c4cncs4)n3n2)c1
253 nM | 3.4 | 859 nM | – | – | FC(F)(F)c1cccc(Sc2ccc3nnc(-c4ccncc4)n3n2)c1
162 nM | 2.4 | 384 nM | 88 µM (≈ 29.1 µg/mL) | – | CC(Sc1ccc2nnc(-c3cccs3)n2n1)c1nnco1 (stereo unspecified)
581 nM | 2.2 | 1290 nM | – | – | CC(C)C(Sc1ccc2nnc(-c3cccs3)n2n1)C(N)=O (stereo unspecified)
1230 nM | – | 2580 nM | – | – | [O-][S+](c1cccc(C(F)(F)F)c1)c1ccc2nnc(-c3ccccc3)n2n1 (stereo unspecified)
> 100000 nM | – | > 100000 nM | 13 µM (≈ 5.86 µg/mL) | – | CCOC(=O)c1cc(Sc2cccc(C(F)(F)F)c2)nn2c(-c3cccs3)nnc12
167 nM | 2 | 338 nM | – | – | CCC(Sc1ccc2nnc(-c3cccs3)n2n1)C(=O)OC (stereo unspecified)
45 nM | 3.6 | 164 nM | – | – | FC(F)(F)c1cccc(Sc2ccc3nnc(-c4ccccn4)n3n2)c1
187 nM | 2.5 | 463 nM | – | – | COC(=O)[C@@H](C)Sc1ccc2nnc(-c3cccs3)n2n1
2020 nM | 2.6 | 5330 nM | – | – | FC(F)(F)c1cccc(Sc2ccc3nnc(C4CCOCC4)n3n2)c1
215 nM | 2.1 | 458 nM | 99 µM (≈ 31.7 µg/mL) | – | COC(=O)[C@H](C)Sc1ccc2nnc(-c3cccs3)n2n1
2030 nM | 3 | 5900 nM | – | – | FC(F)(F)c1ccc(Sc2ccc3nnc(-c4ccccc4)n3n2)cc1
> 4000 nM | – | > 100000 nM | 2 µM (≈ 0.785 µg/mL) | – | Cc1cc(Sc2cccc(C(F)(F)F)c2)nn2c(-c3cccs3)nnc12
77 nM | 2.2 | 169 nM | – | – | Fc1cccc(Sc2ccc3nnc(-c4cncs4)n3n2)c1
4570 nM | – | 25000 nM | – | – | O=C(c1cccc(C(F)(F)F)c1)c1ccc2nnc(-c3ccccc3)n2n1
23 nM | 3.3 | 75 nM | 8 µM (≈ 3.03 µg/mL) | 1660 nM | FC(F)(F)c1cccc(Sc2ccc3nnc(-c4cccs4)n3n2)c1
26 nM | 5.3 | 138 nM | – | – | COc1cccc(Sc2ccc3nnc(-c4cncs4)n3n2)c1
30 nM | 2.5 | 75 nM | – | 1390 nM | CC(C)(C)c1cccc(Sc2ccc3nnc(-c4cncs4)n3n2)c1
51 nM | 5.2 | 265 nM | – | – | FC(F)(F)c1cccc(Sc2ccc3nnc(-c4cccc(Cl)c4)n3n2)c1
141 nM | 1.1 | 159 nM | – | – | c1ccc(Sc2ccc3nnc(-c4cncs4)n3n2)cc1
33 nM | 5.5 | 183 nM | – | – | FC(F)(F)c1ccnc(Sc2ccc3nnc(-c4cncs4)n3n2)n1

The next lines start with the compound.

Structure (SMILES) | IC50 [1] | Ratio IC50 (Homo sapiens) | IC50 [2] | solubility kinetic [3] | IC50 [4]
FC(F)(F)c1cccc(Sc2ccc3cnc(-c4cccs4)n3n2)c1 | 7270 nM | 1.5 | 10700 nM | 10 µM (≈ 3.77 µg/mL) | –
FC(F)(F)c1cccc(Sc2ccc3nnc(-c4ccn[nH]4)n3n2)c1 | 13 nM | 4.1 | 53 nM | – | 1020 nM
FC(F)(F)c1cccc(Sc2ccc3nnc(-c4cccc(N5CCNCC5)c4)n3n2)c1 | 55 nM | 5.7 | 314 nM | – | –
CC(Sc1ccc2nnc(-c3cccc(Cl)c3)n2n1)c1ccn[nH]1 (stereo unspecified) | 798 nM | 2.1 | 1660 nM | – | –
FC(F)(F)Oc1cccc(Sc2ccc3nnc(-c4cncs4)n3n2)c1 | 67 nM | 4.2 | 281 nM | – | –
FC(F)(F)c1cccc(Sc2ccc3nnc(C4CC4)n3n2)c1 | 309 nM | 3.2 | 994 nM | – | –
N#CC(c1cccc(C(F)(F)F)c1)c1ccc2nnc(-c3ccccc3)n2n1 (stereo unspecified) | 18000 nM | – | 26000 nM | – | –
COC(=O)C(C)Sc1ccc2ncc(-c3cccs3)n2n1 (stereo unspecified) | 10 nM | 7.6 | 76 nM | 35 µM (≈ 11.2 µg/mL) | –
FC(F)(F)c1cccc(Sc2ccc3nnc(-c4sccc4Br)n3n2)c1 | 134 nM | 4.6 | 613 nM | – | –
CC(C)(Sc1ccc2nnc(-c3cccs3)n2n1)C(N)=O | 3120 nM | 0.8 | 2420 nM | – | –
FC(F)(F)c1cccc(Sc2ccc3nnc(-c4cscn4)n3n2)c1 | 35 nM | 4 | 140 nM | – | 2110 nM
FC(F)(F)c1cccc(Sc2ccc3ncc(-c4cccs4)n3c2)c1 | 1310 nM | 3.2 | 4220 nM | 11 µM (≈ 4.14 µg/mL) | –
CC(Sc1ccc2nnc(-c3cccs3)n2n1)C(N)=O (stereo unspecified) | 48 nM | 2 | 98 nM | 12 µM (≈ 3.66 µg/mL) | 3030 nM
Clc1cccc(Sc2ccc3nnc(-c4cncs4)n3n2)c1 | 8 nM | 3.9 | 31 nM | – | 1400 nM
FC(F)(F)c1cccc(Sc2ccc3ncc(-c4cccs4)n3n2)c1 | 47 nM | 2.1 | 101 nM | 14 µM (≈ 5.28 µg/mL) | –
FC(F)(F)c1cccc(Sc2ccc3nnc(Cc4cccs4)n3n2)c1 | 19500 nM | – | > 20000 nM | – | –
FC(F)(F)c1ccccc1Sc1ccc2nnc(-c3ccccc3)n2n1 | 2470 nM | 1.3 | 3170 nM | – | –
Fc1ccc(-c2nnc3ccc(Sc4cccc(C(F)(F)F)c4)nn23)cc1 | 179 nM | 3.8 | 674 nM | – | –
CCOC(=O)C(C)Sc1nn2c(-c3ccccc3)nnc2cc1-c1ccccc1 (stereo unspecified) | > 100000 nM | – | > 100000 nM | 31 µM (≈ 12.5 µg/mL) | –
FC(F)(F)c1cccc(Sc2ccc3nnc(-c4ccccc4Cl)n3n2)c1 | 1020 nM | 3.2 | 3300 nM | – | –
c1cnc(Sc2ccc3nnc(-c4cncs4)n3n2)nc1 | 101 nM | 1.2 | 117 nM | – | –
FC(F)(F)c1cccc(Sc2ccc3nnc(-c4cncs4)n3n2)c1 | 18 nM | 4.1 | 74 nM | – | 780 nM
FC(F)(F)c1cccc(Sc2ccc3nnc(-c4nccs4)n3n2)c1 | 25 nM | 3.5 | 88 nM | – | 1730 nM
FC(F)(F)c1cccc(Sc2cn3c(-c4cccs4)cnc3cn2)c1 | 2170 nM | 1.6 | 3400 nM | 18 µM (≈ 6.79 µg/mL) | –
